Experimental findings from ChEMBL document CHEMBL1275345, “Pyrazolo[1',5':1,6]pyrimido[4,5-d]pyridazin-4(3H)-ones as selective human A(1) adenosine receptor ligands” (Bioorg Med Chem, 2010) are described below.

By Ki is commonly meant the equilibrium dissociation constant of an inhibitor or competing ligand from its target. Read a high Ki as lower affinity. Usually inhibition stands for the relative decrease from the control value, in per cent.

Calls of active or inactive are those of the source. The calls are words filed in the database; no cut-off is given here. Some results are limits rather than exact numbers.

Test [1] addresses T1, Adenosine receptor A3 (Bos taurus, UniProt Q0VC81).
T1 sequence (Q0VC81 whole entry): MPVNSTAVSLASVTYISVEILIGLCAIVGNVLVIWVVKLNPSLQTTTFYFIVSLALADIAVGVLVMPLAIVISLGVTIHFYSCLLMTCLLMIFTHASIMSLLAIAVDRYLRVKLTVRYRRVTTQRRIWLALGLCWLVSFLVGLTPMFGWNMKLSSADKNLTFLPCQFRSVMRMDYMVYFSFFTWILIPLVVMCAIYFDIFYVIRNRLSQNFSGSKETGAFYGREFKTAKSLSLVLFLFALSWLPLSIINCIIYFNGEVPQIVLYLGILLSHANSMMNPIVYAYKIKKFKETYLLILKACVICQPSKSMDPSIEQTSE
The experiment in a line: Binding affinity to bovine adenosine A3 receptor.

A short description of test [2]: Binding affinity to bovine adenosine A2a receptor. Also on record: species or system Bos taurus.
In another test the target is T2, Adenosine receptor A1 (Homo sapiens, UniProt P30542).
T2 sequence (P30542 whole entry): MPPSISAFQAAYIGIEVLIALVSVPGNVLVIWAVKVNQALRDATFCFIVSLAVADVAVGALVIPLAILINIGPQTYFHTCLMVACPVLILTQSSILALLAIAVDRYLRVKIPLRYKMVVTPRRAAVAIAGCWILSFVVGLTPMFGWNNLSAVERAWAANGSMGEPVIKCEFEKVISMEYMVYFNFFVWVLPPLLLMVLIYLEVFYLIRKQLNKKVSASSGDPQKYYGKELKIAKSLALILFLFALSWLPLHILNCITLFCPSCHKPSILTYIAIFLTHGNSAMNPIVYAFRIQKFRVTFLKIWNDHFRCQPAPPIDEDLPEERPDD
Nature of the test: Displacement of [3H]DPCPX from human adenosine A1 receptor expressed in CHO-A1 cells after 60 mins. The class given is cell-based. The essentials:
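Competition binding on membranes from CHO cells expressing human A1 receptor, labelled with 2 nM [3H]DPCPX. Non-specific binding defined with (R)-PIA. Incubation at 25 °C for 60 min, then filtration and beta scintillation counting. Result given as Ki (nM) or % inhibition at the single test concentration. Means of four separate assays, each in triplicate.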

Test [3] has as its target T3, Adenosine receptor A3 (Homo sapiens) (UniProt P0DMS8).
T3 sequence (whole entry): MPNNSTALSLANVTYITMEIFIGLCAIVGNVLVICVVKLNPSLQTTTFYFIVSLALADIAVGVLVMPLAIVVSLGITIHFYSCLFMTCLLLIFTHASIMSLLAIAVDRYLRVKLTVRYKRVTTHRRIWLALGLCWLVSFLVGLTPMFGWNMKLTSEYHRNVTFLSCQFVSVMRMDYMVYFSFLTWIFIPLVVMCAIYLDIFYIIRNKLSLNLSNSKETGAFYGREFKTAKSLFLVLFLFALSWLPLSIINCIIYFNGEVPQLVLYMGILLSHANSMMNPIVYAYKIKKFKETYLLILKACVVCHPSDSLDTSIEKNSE
Nature of the test: Displacement of [3H]NECA from human adenosine A3 receptor expressed in HeLa cells at 10 uM after 180 mins. The class given is cell-based. In outline:
(§1)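 HeLa cells expressing human A3 receptor, with displacement of [3H]NECA. Incubated at 25 °C for 180 min, then filtered and counted by beta scintillation. Ki (nM) or percentage inhibition at the single test concentration. Means of four assays, each in triplicate.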
(In general: Loss of bound radioactivity is the signal in a displacement assay; it reports binding, not function.)

In test [4] the target is cGMP-specific 3',5'-cyclic phosphodiesterase (Homo sapiens) (UniProt O76074). Nature of the test: Inhibition of human platelets PDE5 at 2 uM. The essentials: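 PDE5 came from human platelet lysate (10⁹ platelets): the supernatant was fractionated on a Mono-Q ion-exchange column. Activity was measured with a two-step cyclic nucleotide phosphodiesterase procedure. Compounds were tested at a single concentration and the result given as % inhibition.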

In test [5] the target is T4, Adenosine receptor A2b (Homo sapiens) (UniProt P29275).
T4 sequence (whole entry): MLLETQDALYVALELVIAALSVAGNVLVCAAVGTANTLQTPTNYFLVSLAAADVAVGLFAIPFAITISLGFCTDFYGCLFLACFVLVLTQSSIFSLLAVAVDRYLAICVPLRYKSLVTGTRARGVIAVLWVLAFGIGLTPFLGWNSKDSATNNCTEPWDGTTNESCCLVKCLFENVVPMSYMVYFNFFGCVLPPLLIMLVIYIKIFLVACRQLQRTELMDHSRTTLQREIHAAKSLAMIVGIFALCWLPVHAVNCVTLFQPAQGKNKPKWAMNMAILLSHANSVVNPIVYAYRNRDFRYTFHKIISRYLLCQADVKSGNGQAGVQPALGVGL
Nature of the test: Displacement of [3H]DPCPX from human adenosine A2b receptor expressed in HEK293 cells at 10 uM after 30 mins. The format is cell-based. In outline:
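Human A2B receptor expressed in HEK-293 cells, with displacement of [3H]DPCPX. Incubated at 25 °C for 30 min, then filtered and counted by beta scintillation. Reported as Ki (nM) or percentage inhibition at the single test concentration. Means of four independent assays, each run in triplicate.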

Test [6] addresses T5, Adenosine receptor A2a (Homo sapiens, UniProt P29274). The experiment in a line: Displacement of [3H]ZM241385 from human adenosine A2a receptor expressed in HeLa cells after 30 mins. The format is cell-based. In outline:
(§2)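 [3H]ZM241385 specific binding in HeLa cells expressing human A2A receptor. Incubation at 25 °C for 30 min, followed by filtration and beta scintillation counting. Output is Ki (nM) or % inhibition at the single test concentration. Values are means of four separate assays, each performed in triplicate.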

The target in test [7] is T5, Adenosine receptor A2a. Nature of the test: Displacement of [3H]ZM241385 from human adenosine A2a receptor expressed in HeLa cells at 10 uM after 30 mins. The format is cell-based. In outline:
as §2

For test [8], the target named is T6, Adenosine receptor A2b (Homo sapiens, UniProt P29275).
T6 sequence (P29275 whole entry): T4 sequence (whole entry)
Nature of the test: Binding affinity to human adenosine A2b receptor. In outline: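 Competition binding on human A2B receptors expressed in HEK-293 cells, displacing [3H]DPCPX. Bound radioactivity was separated by filtration and counted by beta scintillation. Values are means of four separate assays, each run in triplicate.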

Test [9] is filed under the species Homo sapiens. The experiment in a line: Selectivity ratio of Ki for human adenosine A2a receptor to Ki for human A1 receptor.
The species entered for test [10] is Homo sapiens. The experiment in a line: Selectivity ratio of Ki for human adenosine A2b receptor to Ki for human A1 receptor.
For test [11], the target named is T6, Adenosine receptor A2b. The experiment in a line: Displacement of [3H]DPCPX from human adenosine A2b receptor expressed in HEK293 cells after 30 mins. The class given is cell-based.
The nature of test [12]: Binding affinity to human adenosine A2 receptor.
Test [13] has as its target T7, Adenosine receptor A1 (Bos taurus) (UniProt P28190).
T7 sequence (whole entry): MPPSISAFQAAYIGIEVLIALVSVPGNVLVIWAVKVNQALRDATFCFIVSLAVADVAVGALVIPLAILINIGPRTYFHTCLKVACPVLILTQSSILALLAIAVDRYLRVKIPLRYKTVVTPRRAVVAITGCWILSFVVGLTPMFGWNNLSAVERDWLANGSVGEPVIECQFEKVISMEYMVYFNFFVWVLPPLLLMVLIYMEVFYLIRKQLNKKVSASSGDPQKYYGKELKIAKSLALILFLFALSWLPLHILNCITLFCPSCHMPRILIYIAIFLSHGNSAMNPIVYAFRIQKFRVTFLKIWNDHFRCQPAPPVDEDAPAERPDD
Nature of the test: Binding affinity to bovine adenosine A1 receptor at 34 uM.

The species named for the next test is Bos taurus. The experiment in a line: Binding affinity to bovine adenosine A2a receptor at 34 uM.
The target in test [14] is T8, Adenosine receptor A3 (Homo sapiens, UniProt P0DMS8).
T8 sequence (P0DMS8 whole entry): T3 sequence (whole entry)
Nature of the test: Displacement of [3H]NECA from human adenosine A3 receptor expressed in HeLa cells after 180 mins. The format is cell-based. In outline: as §1

T5 sequence (P29274 whole entry): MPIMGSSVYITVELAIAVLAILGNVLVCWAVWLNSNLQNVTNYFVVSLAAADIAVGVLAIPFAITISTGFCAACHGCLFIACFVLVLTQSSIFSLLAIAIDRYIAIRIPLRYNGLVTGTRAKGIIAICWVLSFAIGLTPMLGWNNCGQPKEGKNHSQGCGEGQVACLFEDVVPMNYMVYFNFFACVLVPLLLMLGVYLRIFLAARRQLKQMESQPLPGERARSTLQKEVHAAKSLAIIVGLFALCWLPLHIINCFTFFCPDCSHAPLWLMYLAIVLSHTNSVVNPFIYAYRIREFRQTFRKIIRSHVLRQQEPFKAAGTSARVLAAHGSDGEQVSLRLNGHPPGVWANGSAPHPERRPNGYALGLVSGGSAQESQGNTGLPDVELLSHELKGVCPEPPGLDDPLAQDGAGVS

`O=c1c(-c2ccccc2)nnc2n(-c3ccccc3)c3ccccc3n12`: the results for the Ki (on Adenosine receptor A3 [1]; in test [2]) were over 1000 nM and over 10000 nM, respectively.
For `Cc1nc2c(=O)n(Cc3ccccc3)nc(-c3cccnc3)c2c2cc(-c3ccccc3)nn12`, the Ki was 47.4 nM on Adenosine receptor A1 and 2110 nM at Adenosine receptor A2a [6]. The inhibition entry in [3] and in [5] was “inactive” each time. Besides, the inhibition in test [4] is 29.7%.
Consider `Cc1nc2c(=O)n(Cc3ccccc3)nc(-c3ccncc3)c2c2cc(-c3ccccc3)nn12`, for which the Ki on Adenosine receptor A1 stood at 43.6 nM; at Adenosine receptor A2a [6], 501 nM. Moreover, the inhibition result in [3] and in [5] was “inactive” each time. Further, the inhibition in test [4] amounted to 5.7%.
Regarding `CCc1nc2c(=O)n(Cc3ccccc3)nc(-c3cccnc3)c2c2cc(-c3ccccc3)nn12`, the inhibition at Adenosine receptor A2a [7] was under 50%; in [4], 32.8%. The compound also had a Ki at Adenosine receptor A1 of 180 nM. In addition, the inhibition entry in test [3] and in test [5] was “inactive” throughout.
Take `COc1ccc(CCCn2ncc3c2nc(N)n2nc(-c4ccco4)nc32)cc1`: the inhibition constant Ki at Adenosine receptor A3 [1] and at Adenosine receptor A2b [8] was over 10000 nM each time.
Regarding `O=c1c2ncn3nc(-c4ccccc4)cc3c2c(-c2cccnc2)nn1Cc1ccccc1`, the figures for the inhibition constant (Ki) on Adenosine receptor A1 and on Adenosine receptor A2a [6] were 11.4 nM and 805 nM, respectively. Moreover, the inhibition entry in test [3] and in test [5] was “inactive” each time. For the same compound, the Ratio Ki in the test filed under Homo sapiens [9] is 71.
As to `Cc1nn(Cc2ccccc2)c(=O)c2ncn3nc(-c4ccsc4)cc3c12`, the results for the inhibition constant Ki on Adenosine receptor A1, on Adenosine receptor A2b [11] and at Adenosine receptor A2a [6] were 85.3 nM, 4650 nM and 7360 nM, respectively. Further, the inhibition in test [3] is under 50%. Besides, the fold change (FC) amounted to 90 in the test filed under Homo sapiens [9] and 56 in the test filed under Homo sapiens [10].
As to `O=c1c2ncn3nc(-c4ccccc4)cc3c2c(-c2ccncc2)nn1Cc1ccccc1`, the values for the Ki on Adenosine receptor A1 and on Adenosine receptor A2a [6] were 10.2 nM and 67.9 nM, respectively. Further, the inhibition entry in test [3] and in [5] was “inactive” each time. The Ratio Ki in the test listed under Homo sapiens [9] was 7.
Take `O=C(Cc1cccc2ccccc12)Nc1nc2nn(CCCc3ccccc3)cc2c2nc(-c3ccco3)nn12`: the Ki turned out to be 300 nM on Adenosine receptor A3 [1] and 800 nM in [12].
`COc1ccc(-c2nc3c(O)nc4ccccc4n3n2)cc1`: the inhibition in test [13] is 0%; in the test filed under Bos taurus, 8.7%.
As for `Cc1nn(Cc2ccccc2)c(=O)c2ncn3nc(-c4ccccc4)cc3c12`, the inhibition (on Adenosine receptor A2a [7]; in test [3]) was under 50% in each case. The Ki was determined as 104 nM at Adenosine receptor A1 and 7560 nM at Adenosine receptor A2b [11].
As to `Cc1nn(C(C)c2ccccc2)c(=O)c2nc(C)n3nc(-c4ccccc4)cc3c12` (configuration not stated), the inhibition (at Adenosine receptor A2a [7]; in test [5]) was under 50% each time. In addition, the values for the Ki on Adenosine receptor A1 and at Adenosine receptor A3 [14] were 3080 nM and 4730 nM, respectively.
